Each structure is given as a SMILES string. Calls of active or inactive are those of the source.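 Rule for the calls: active = calcium signal ratio cut to more than 3 SD under the fully stimulated control mean yet still positive, in both repeats and the primary screen; inactive = the rest.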

The target in the experiment is Short transient receptor potential channel 4 (Mus musculus) (UniProt Q9QUQ5). Kind of experiment: inhibitors of mouse TRPC4 channel, confirmation, cell-based, second round, Fluo4, HEK293 TRPC4beta/mu-opioid, 1 µM (AID 2637).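 For inhibition: percent of integrated ratio relative to wells lacking test compound.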 The conditions noted are these: Fluo4 calcium flux, DAMGO, at 1 µM; active compounds read high. A digest of the protocol: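 System: HEK293 stable line co-expressing TRPC4beta and mu-opioid receptor; Repeats: duplicates; Benchmarks: ECmax and compound-free wells; Timing: Fluo4 loading 45 min, compound exposure 110 s; Dosing: one dose, 1 µM final; Also added: DAMGO, submaximal then ECmax; Signal: Fluo4 calcium fluorescence, kinetic real-time read after baseline.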
Sequence of Short transient receptor potential channel 4 (Mus musculus) (Q9QUQ5 whole entry, looked up): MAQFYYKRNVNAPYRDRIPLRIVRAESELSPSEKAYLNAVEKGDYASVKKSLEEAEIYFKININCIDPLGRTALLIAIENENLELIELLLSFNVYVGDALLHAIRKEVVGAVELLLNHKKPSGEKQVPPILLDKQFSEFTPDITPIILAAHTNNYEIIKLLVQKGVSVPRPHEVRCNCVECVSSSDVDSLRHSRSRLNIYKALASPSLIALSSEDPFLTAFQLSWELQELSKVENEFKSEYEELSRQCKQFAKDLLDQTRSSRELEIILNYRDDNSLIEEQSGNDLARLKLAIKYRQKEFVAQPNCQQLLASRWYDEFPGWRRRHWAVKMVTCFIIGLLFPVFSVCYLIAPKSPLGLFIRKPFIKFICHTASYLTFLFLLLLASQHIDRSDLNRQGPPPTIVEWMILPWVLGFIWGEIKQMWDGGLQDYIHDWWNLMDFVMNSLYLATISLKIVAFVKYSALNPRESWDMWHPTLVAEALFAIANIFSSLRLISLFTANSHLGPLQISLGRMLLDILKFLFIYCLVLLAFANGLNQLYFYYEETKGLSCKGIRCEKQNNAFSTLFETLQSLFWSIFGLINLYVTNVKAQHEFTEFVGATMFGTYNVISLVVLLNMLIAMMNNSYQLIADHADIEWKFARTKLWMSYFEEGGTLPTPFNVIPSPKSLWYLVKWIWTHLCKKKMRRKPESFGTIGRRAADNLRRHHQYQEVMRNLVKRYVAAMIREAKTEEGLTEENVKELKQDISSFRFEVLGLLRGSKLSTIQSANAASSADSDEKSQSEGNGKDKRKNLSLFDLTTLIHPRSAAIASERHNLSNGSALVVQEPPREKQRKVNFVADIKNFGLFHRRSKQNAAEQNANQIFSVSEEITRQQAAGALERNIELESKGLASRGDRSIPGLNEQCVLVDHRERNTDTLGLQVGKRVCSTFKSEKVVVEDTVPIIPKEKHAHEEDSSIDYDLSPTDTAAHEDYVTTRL
(In general: Calcium assays in cells follow changes in intracellular calcium, usually with a dye or a luminescent sensor.)
Consider `O=C(c1ccccc1F)N1CCN(c2ccc([N+](=O)[O-])c3cccnc23)CC1`, for which the outcome was inactive.
On the same count and under the same terms, then `Cc1ccc(NS(=O)(=O)c2cc(C(=O)N3CCc4ccccc4C3)ccc2Cl)cc1`, with “inactive”; and `CCn1cc(CN2CCC(n3nccc3NC(=O)CCOc3ccccc3)CC2)c(C)n1`, with “inactive”.
Consider `CCN1CCN(c2ccc(S(=O)(=O)N3CCCCC3)cc2NC(=O)COc2cc(C)ccc2Cl)CC1`, for which the outcome was inactive.
Turning to `CN(C)CCCCOc1cccc(Br)c1`, the outcome was inactive.
On the same count and under the same terms, next, `CC(C)c1ccc(C(C)NCCS(=O)(=O)c2ccc(Br)cc2)cc1` (centres undefined): “inactive”; `COc1cc2c(C(=O)N3CCN(C)CC3)c(CSc3ccccc3)n(C)c2cc1Br`: “inactive”.
Take `Cc1c(N2C(=O)/C(=C/c3ccccc3)SC2=S)c(=O)n(-c2ccccc2)n1C`: the outcome was inactive.
On the same count and under the same terms, then `Cc1n[nH]c(C)c1Cc1c(F)cccc1Cl`, with “inactive”; and `O=C(Nc1ccc([N+](=O)[O-])cn1)C1CCCCC1`, with “inactive”.
On the same count and under the same terms, then `O=c1[nH][nH]c(-c2ccccc2)c1C=Nc1ccc(F)cc1F`, with “inactive”.
In the case of `COc1ccccc1C1/C(=C(\O)c2ccc3c(c2)OCCO3)C(=O)C(=O)N1Cc1cccnc1` (centres undefined), the inhibition (usually the relative decrease from the control value, in per cent) is 63% (active).
For the compound `CCN(CC)CCSc1nnc2c3ccccc3n(Cc3ccccc3)c2n1`, the outcome was inactive.
On the same count and under the same terms, next, `CCCn1c(SCC(=O)N2c3ccccc3Sc3ccccc32)nc2c1c(=O)n(C)c(=O)n2C`: “inactive”.

The values are drawn from PubChem BioAssay.
